Measured values published in ChEMBL document CHEMBL1926642, “Relevance of the C-5 position to schweinfurthin induced cytotoxicity” (2011).

Experiments:
Format in all cases: functional
OVCAR-8 = experiment: Growth inhibition of human OVCAR8 cells after 48 hrs by sulforhodamine B assay; conditions: OVCAR-8, 48 h
SK-OV-3 = experiment: Growth inhibition of human SKOV3 cells after 48 hrs by sulforhodamine B assay; conditions: SK-OV-3, 48 h
HCT-116 = experiment: Growth inhibition of human HCT116 cells after 48 hrs by sulforhodamine B assay; conditions: HCT-116, 48 h
SNB-75 = experiment: Growth inhibition of human SNB75 cells after 48 hrs by sulforhodamine B assay; conditions: SNB-75, 48 h
SNB-19 = experiment: Growth inhibition of human SNB19 cells after 48 hrs by sulforhodamine B assay; conditions: SNB-19, 48 h
PC-3 = experiment: Growth inhibition of human PC3 cells after 48 hrs by sulforhodamine B assay; conditions: PC-3, 48 h
SK-MEL-28 = experiment: Growth inhibition of human SK-MEL-28 cells after 48 hrs by sulforhodamine B assay; conditions: SK-MEL-28, 48 h
A549 = experiment: Growth inhibition of human A549 cells after 48 hrs by sulforhodamine B assay; conditions: A549, 48 h
MDA-MB-435 = experiment: Growth inhibition of human MDA-MB-435 cells after 48 hrs by sulforhodamine B assay; conditions: MDA-MB-435, 48 h
SF-295 = experiment: Growth inhibition of human SF295 cells after 48 hrs by sulforhodamine B assay; conditions: SF-295, 48 h
[1] = Growth inhibition of human Hs 578T cells after 48 hrs by sulforhodamine B assay
SF-539 = experiment: Growth inhibition of human SF539 cells after 48 hrs by sulforhodamine B assay; conditions: SF-539, 48 h
EKVX = experiment: Growth inhibition of human EKVX cells after 48 hrs by sulforhodamine B assay
DU-145 = experiment: Growth inhibition of human DU145 cells after 48 hrs by sulforhodamine B assay; conditions: DU-145, 48 h
NCI-H460 = experiment: Growth inhibition of human NCI-H460 cells after 48 hrs by sulforhodamine B assay; conditions: NCI-H460, 48 h
HL-60(TB) = experiment: Growth inhibition of human HL-60(TB) cells after 48 hrs by sulforhodamine B assay; conditions: HL-60, 48 h
Summary of the method: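 Run in the NCI 60 cell-line screen as the full 5-dose assay that follows initial single-dose testing; GI50 is read from the dose series.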

UO-31 = experiment: Growth inhibition of human UO31 cells after 48 hrs by sulforhodamine B assay; conditions: UO-31, 48 h
NCI-H23 = experiment: Growth inhibition of human NCI-H23 cells after 48 hrs by sulforhodamine B assay; conditions: NCI-H23, 48 h
CCRF-CEM = experiment: Growth inhibition of human CCRF-CEM cells after 48 hrs by sulforhodamine B assay
K562 = experiment: Growth inhibition of human K562 cells after 48 hrs by sulforhodamine B assay; conditions: K562, 48 h
OVCAR-5 = experiment: Growth inhibition of human OVCAR5 cells after 48 hrs by sulforhodamine B assay; conditions: OVCAR-5, 48 h
RPMI-8226 = experiment: Growth inhibition of human RPMI8226 cells after 48 hrs by sulforhodamine B assay; conditions: RPMI-8226, 48 h
HOP-92 = experiment: Growth inhibition of human HOP92 cells after 48 hrs by sulforhodamine B assay; conditions: HOP-92, 48 h
Malme-3M = experiment: Growth inhibition of human MALME-3M cells after 48 hrs by sulforhodamine B assay
UACC-257 = experiment: Growth inhibition of human UACC257 cells after 48 hrs by sulforhodamine B assay; conditions: UACC-257, 48 h
SF-268 = experiment: Growth inhibition of human SF268 cells after 48 hrs by sulforhodamine B assay; conditions: SF-268, 48 h
[2] = read-out: pLC50 (the source's name) (converted)

COCOc1cc(/C=C/c2cc(CO)c3c(c2)C[C@@H]2C(C)(C)[C@H](O)CC[C@@]2(C)O3)cc(OC)c1C/C=C(\C)CCC=C(C)C
GI50 (OVCAR-8): 11 µM | LC50 (OVCAR-8): 77.6 µM | TGI (OVCAR-8; read-out: pTGI (converted)): 29.5 µM | GI50 (SK-OV-3): 19.5 µM | LC50 (SK-OV-3): > 100 µM | TGI (SK-OV-3; read-out: pTGI (converted)): 81.3 µM | GI50 (HCT-116): 3.47 µM | LC50 (HCT-116): 45.7 µM | TGI (HCT-116; read-out: pTGI (converted)): 18.2 µM | GI50 (SNB-75): 0.263 µM | LC50 (SNB-75): > 100 µM | TGI (SNB-75; read-out: pTGI (converted)): 14.8 µM | GI50 (SNB-19): 11.2 µM | LC50 (SNB-19): 77.6 µM | TGI (SNB-19; read-out: pTGI (converted)): 29.5 µM | GI50 (PC-3): 0.912 µM | CC50 (PC-3; [2]): > 100 µM | TGI (PC-3; read-out: pTGI (converted)): > 100 µM | GI50 (SK-MEL-28): 1.2 µM | CC50 (SK-MEL-28; [2]): > 100 µM | TGI (SK-MEL-28; read-out: pTGI (converted)): 30.9 µM | LC50 (A549): > 100 µM | GI50 (A549; read-out: GI50): 1.41 µM | GI50 (A549; read-out: pGI50 (converted)): 0.977 µM | TGI (A549; read-out: pTGI (converted)): 26.9 µM | GI50 (MDA-MB-435): 1.38 µM | LC50 (MDA-MB-435): > 100 µM | TGI (MDA-MB-435; read-out: pTGI (converted)): 56.2 µM | LC50 (SF-295): 33.9 µM | GI50 (SF-295; read-out: GI50): 0.15 µM | GI50 (SF-295; read-out: pGI50 (converted)): 0.151 µM | TGI (SF-295; read-out: pTGI (converted)): 0.501 µM | GI50 [1]: 0.55 µM | CC50 [1, 2]: > 100 µM | TGI ([1]; read-out: pTGI (converted)): > 100 µM | GI50 (SF-539): 0.141 µM | LC50 (SF-539): > 100 µM | TGI (SF-539; read-out: pTGI (converted)): 12.6 µM | GI50 (EKVX): 4.47 µM | LC50 (50% lethal concentration) (EKVX): > 100 µM | TGI (EKVX; read-out: pTGI (converted)): 83.2 µM | GI50 (DU-145): 3.8 µM | LC50 (DU-145): 52.5 µM | TGI (DU-145; read-out: pTGI (converted)): 20 µM | GI50 (NCI-H460): 0.871 µM | LC50 (concentration killing 50% of cells) (NCI-H460): > 100 µM | TGI (NCI-H460; read-out: pTGI (converted)): > 100 µM | GI50 (HL-60(TB)): 0.661 µM | CC50 (HL-60(TB); [2]): > 100 µM | TGI (HL-60(TB); read-out: pTGI (converted)): 33.9 µM | GI50 (UO-31): 0.501 µM | LC50 (UO-31): 93.3 µM | TGI (UO-31; read-out: pTGI (converted)): 15.1 µM | GI50 (NCI-H23): 4.17 µM | LC50 (NCI-H23): 74.1 µM | TGI (NCI-H23; read-out: pTGI (converted)): 24.5 µM | GI50 (CCRF-CEM): 1.02 µM | LC50 (CCRF-CEM): > 100 µM | TGI (CCRF-CEM; read-out: pTGI (converted)): > 100 µM | GI50 (K562): 2.51 µM | LC50 (K562): > 100 µM | TGI (K562; read-out: pTGI (converted)): 28.8 µM | GI50 (OVCAR-5): 6.61 µM | LC50 (OVCAR-5): > 100 µM | TGI (OVCAR-5; read-out: pTGI (converted)): 41.7 µM | GI50 (RPMI-8226): 0.479 µM | LC50 (RPMI-8226): > 100 µM | TGI (RPMI-8226; read-out: pTGI (converted)): > 100 µM | GI50 (HOP-92): 2.57 µM | LC50 (HOP-92): 45.7 µM | TGI (HOP-92; read-out: pTGI (converted)): 16.6 µM | GI50 (Malme-3M): 11.7 µM | LC50 (Malme-3M): > 100 µM | TGI (Malme-3M; read-out: pTGI (converted)): 67.6 µM | GI50 (UACC-257): 3.47 µM | LC50 (UACC-257): > 100 µM | TGI (UACC-257; read-out: pTGI (converted)): 39.8 µM | GI50 (SF-268): 4.07 µM | LC50 (SF-268): 55 µM | TGI (SF-268; read-out: pTGI (converted)): 20.9 µM
